Measurements as given in ChEMBL document CHEMBL1153820, “Novel derivatives of pyridylbenzo[b]thiophene-2-carboxamides and benzo[b]thieno[2,3-c]naphthyridin-2-ones: minor structural variations provoke major differences of antitumor action mechanisms” (J Med Chem, 2009).
Active and inactive are the calls of the source. The rule behind the calls is not given here.

Assays:
HeLa = assay: Growth inhibition of human HeLa cells after 72 hrs by MTT method; type: functional, cell-based
In short: (§1)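 Cells in DMEM with 10% FBS, 2 mM L-glutamine, penicillin/streptomycin, 37 °C, 5% CO2. Seeded at 1 × 10^4 to 3 × 10^4 cells/mL. Compound given as five 10-fold dilutions (10-8–10-4 M, DMSO under 1%) for 72 h, then MTT read-out. Quadruplicate, three experiments. IC50 by linear regression between concentrations bracketing 50% growth; top concentration reported as ">" when not reached.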

MCF7 = assay: Growth inhibition of human MCF7 cells after 72 hrs by MTT method; type: functional, cell-based; conditions: MCF7, 72 h; in short: as §1
SW-620 = assay: Growth inhibition of human SW620 cells after 72 hrs by MTT method; type: functional, cell-based; conditions: SW-620, 72 h; in short: as §1
NCI-H460 = assay: Growth inhibition of human H460 cells after 72 hrs by MTT method; type: functional, cell-based; conditions: NCI-H460, 72 h; in short: as §1
MIA PaCa-2 [1] = assay: Growth inhibition of human MIAPaCa2 cells after 72 hrs by MTT method; type: functional, cell-based; conditions: MIA PaCa-2, 72 h; in short: as §1
Calf thymus DNA [2] = assay: Binding affinity to calf thymus DNA at pH 7.0 by fluorimetric titration method; type: nucleic-acid assay; conditions: Bos taurus
In short: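 Fluorimetric titration: ct-DNA portions added to compound at about tenfold lower concentration than in UV/vis, absorbance below 0.05 at excitation. Emission 350–550 nm in Na cacodylate buffer pH 7.0, I = 0.05 mol dm-3. log Ks from Scatchard fitting (nonlinear least squares) at fixed n = 0.2.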

MIA PaCa-2 [3] = assay: Cell cycle arrest in human MIAPaCa2 cells assessed as accumulation at G1/G0 phase at 5 uM after 48 hrs by flow cytometry; type: functional
In short: (§2)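 MiaPaCa-2 cells (2 × 10^5/well) seeded, compound (5 μM) added after 24 h, exposed 24 or 48 h. Attached and floating cells pooled, fixed in 70% ethanol, stained with propidium iodide 50 μg/mL plus RNase A. 20 000 events by flow cytometry; phase percentages (sub-G1 taken as apoptotic) from DNA histograms. Duplicates, repeated at least twice.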

MIA PaCa-2 [4] = assay: Cell cycle arrest in human MIAPaCa2 cells assessed as accumulation at subG1 phase at 5 uM after 48 hrs by flow cytometry; type: functional; in short: as §2
Calf thymus DNA [5] = assay: Binding affinity to calf thymus DNA assessed as change in melting temperature at [compound]/[polynucleotide] ratio of 0.5 at pH 7.0; type: nucleic-acid assay; conditions: Bos taurus
In short: (§3)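 Thermal denaturation of ct-DNA (sonicated, filtered, concentration as phosphate) alone and with compound in Na cacodylate buffer pH 7.0, I = 0.05 mol dm-3. Absorbance at 260 nm followed versus temperature, ligand absorbance subtracted, scale normalized. Tm is the transition midpoint, from the first-derivative maximum or by tangent method. ΔTm = Tm(complex) − Tm(free DNA). Mean of at least two runs, error ±0.5 °C.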

Calf thymus DNA [6] = assay: Binding affinity to calf thymus DNA assessed as change in melting temperature at [compound]/[polynucleotide] ratio of 0.3 at pH 7.0; type: nucleic-acid assay; conditions: Bos taurus; in short: as §3
MIA PaCa-2 [7] = assay: Cell cycle arrest in human MIAPaCa2 cells assessed as accumulation at G1/G0 phase at 5 uM after 24 hrs by flow cytometry; type: functional; in short: as §2
MIA PaCa-2 [8] = assay: Cell cycle arrest in human MIAPaCa2 cells assessed as accumulation at subG1 phase at 5 uM after 24 hrs by flow cytometry; type: functional; in short: as §2
MIA PaCa-2 [9] = assay: Cell cycle arrest in human MIAPaCa2 cells assessed as accumulation at G2/M phase at 5 uM after 48 hrs by flow cytometry; type: functional; in short: as §2
Calf thymus DNA [10] = assay: Binding affinity to calf thymus DNA minor groove assessed as change in DNA spectrum by CD spectroscopy; type: nucleic-acid assay; conditions: Bos taurus
MIA PaCa-2 [11] = assay: Cell cycle arrest in human MIAPaCa2 cells assessed as accumulation at S phase at 5 uM after 24 hrs by flow cytometry; type: functional; in short: as §2
MIA PaCa-2 [12] = assay: Cell cycle arrest in human MIAPaCa2 cells assessed as accumulation at G2/M phase at 5 uM after 24 hrs by flow cytometry; type: functional; in short: as §2
Calf thymus DNA [13] = assay: Binding affinity to calf thymus DNA at pH 7.0 by UV/Visible spectroscopy; type: nucleic-acid assay; conditions: Bos taurus
In short: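 UV/vis titration: portions of ct-DNA (as phosphate) added to compound (c = 1.2 × 10-5 mol dm-3). Na cacodylate buffer pH 7.0, I = 0.05 mol dm-3; change followed at λmax 314 nm. Ks and n from Scatchard equation by nonlinear least-squares fitting.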

MIA PaCa-2 [14] = assay: Cell cycle arrest in human MIAPaCa2 cells assessed as accumulation at S phase at 5 uM after 48 hrs by flow cytometry; type: functional; in short: as §2
Bos taurus [15] = species on record: Bos taurus; assay: Inhibition of calf thymus topoisomerase 1-mediated DNA relaxation assessed as induction of plasmid DNA nicking at 200 uM by gel electrophoresis
In short: (§4)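 Supercoiled pCI plasmid (0.8 μg) with calf thymus topoisomerase I (6 U) ± compound (200 μM) in Tris-HCl pH 7.5, 175 mM KCl, 5 mM MgCl2, 0.1 mM EDTA, 2.5% glycerol; 37 °C, 30 min. Stopped with SDS, then proteinase K and phenol/chloroform extraction. Samples run on 1% agarose with and without 0.5 μg/mL ethidium bromide to resolve nicked, supercoiled and relaxed forms; UV visualization.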

Calf thymus DNA [16] = assay: Binding affinity to calf thymus DNA assessed as decrease in DNA bands at 245 nm and 280 nm wavelength by CD spectroscopy; type: nucleic-acid assay; conditions: Bos taurus
Bos taurus [17] = species on record: Bos taurus; assay: Inhibition of calf thymus topoisomerase 1-mediated DNA relaxation at 200 uM by gel electrophoresis; in short: as §4
Bos taurus [18] = species on record: Bos taurus; assay: Inhibition of calf thymus topoisomerase 1-mediated DNA relaxation assessed as induction of plasmid DNA nicking at 100 uM by gel electrophoresis
In short: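 Purified calf thymus topoisomerase I (6 U) was incubated with negatively supercoiled pCI plasmid (0.8 μg), with or without compound, in Tris-HCl relaxation buffer (pH 7.5, 175 mM KCl, 5 mM MgCl2) at 37 °C for 30 min. The reaction was stopped with SDS and proteinase K, then phenol-extracted. Samples were split onto 1% agarose gels with and without ethidium bromide to separate nicked, supercoiled and relaxed forms, and read under UV.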

MIA PaCa-2 [19] = assay: Induction of cell shape disruption in human MIAPaCa2 cells at 5 uM after 24 hrs by immunofluorescence spectroscopy; type: functional, cell-based
In short: (§5)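 MiaPaCa-2 cells (2 × 10^5) grown overnight on coverslips, then exposed to 5 μM compound for 24 h. Fixed in 4% formaldehyde, permeabilized with 0.1% Triton X-100, blocked with 4% FCS. Stained with mouse anti-α-tubulin (1/200, 2 h) and FITC anti-mouse secondary (1/500, 1 h). Nuclei stained with DAPI 100 ng/mL; fluorescence microscopy at 400×.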

MIA PaCa-2 [20] = assay: Induction of nuclear fragmentation in human MIAPaCa2 cells at 5 uM after 24 hrs by DAPI staining; type: functional, cell-based; in short: as §5
MIA PaCa-2 [21] = assay: Induction of multinucleation in human MIAPaCa2 cells at 5 uM after 24 hrs by DAPI staining; type: functional, cell-based; in short: as §5
MIA PaCa-2 [22] = assay: Induction of apoptosis in human MIAPaCa2 cells by flow cytometry; type: functional, cell-based; in short: as §2
MIA PaCa-2 [23] = assay: Induction of tubulin network disruption in human MIAPaCa2 cells at 5 uM after 24 hrs by immunofluorescence spectroscopy; type: functional, cell-based; in short: as §5

| SMILES | IC50 (HeLa) [µM] | IC50 (MCF7) [µM] | IC50 (SW-620) [µM] | IC50 (NCI-H460) [µM] | IC50 (MIA PaCa-2 [1]) [µM] | Activity (MIA PaCa-2 [3]) [%] | Activity (MIA PaCa-2 [4]) [%] | ΔTm (Calf thymus DNA [5]) [°C] | ΔTm (Calf thymus DNA [6]) [°C] | Activity (MIA PaCa-2 [7]) [%] | Activity (MIA PaCa-2 [8]) [%] | Activity (MIA PaCa-2 [9]) [%] | Activity (MIA PaCa-2 [11]) [%] | Activity (MIA PaCa-2 [12]) [%] | Activity (MIA PaCa-2 [14]) [%] | also measured |
| --- | --- | --- | --- | --- | --- | --- | --- | --- | --- | --- | --- | --- | --- | --- | --- | --- |
| O=C(Nc1ccncc1)c1sc2ccccc2c1Cl | 2 | 51 | 38 | 68 | 38 | – | – | – | – | – | – | – | – | – | – | – |
| Cl.O=C(Nc1ccc(C2=NCCN2)cn1)c1sc2ccccc2c1Cl | 1.5 | 1.8 | 1 | 1 | 1 | 52.3 | 4.9 | 2.1 | 1.3 | 37.7 | 3.2 | 15.1 | 41.6 | 20.7 | 32.6 | log Ks (Calf thymus DNA [2]): 5.6; Activity (Calf thymus DNA [10]): Active; log Ks (Calf thymus DNA [13]): 5.7; Activity (Bos taurus [15]): inactive |
| Cl.O=c1[nH]c2ncc(C3=NCCN3)cc2c2c1sc1ccccc12 | 1.7 | 1.6 | 0.6 | 1 | 1 | 52.8 | 1.7 | 8.7 | 6.6 | 38.9 | 2 | 14.1 | 41.5 | 19.7 | 33.2 | log Ks (Calf thymus DNA [2]): 6.44; Activity (Calf thymus DNA [16]): Active; Activity (Bos taurus [15]): inactive; Activity (Bos taurus [17]): Active |
| CC[C@@]1(O)C(=O)OCc2c1cc1n(c2=O)Cc2cc3ccccc3nc2-1 | – | – | – | – | – | – | – | – | – | – | – | – | – | – | – | Activity (Bos taurus [18]): Active |
| N=C(N)c1ccc(-c2cc3ccc(C(=N)N)cc3[nH]2)cc1 | – | – | – | – | – | – | – | – | – | – | – | – | – | – | – | Activity (Bos taurus [18]): inactive |
| O=c1[nH]c2ccncc2c2c1sc1ccccc12 | 14 | > 100 | 6 | > 100 | 7 | – | – | – | – | – | – | – | – | – | – | – |
| Cl.O=C(Nc1ccc(C2=NCCN2)nc1)c1sc2ccccc2c1Cl | 1 | 4 | 1.3 | 1.3 | 1.6 | 23.14 | 36 | 0.9 | 0 | 17.5 | 18.5 | 50.9 | 16 | 66.5 | 26 | Activity (MIA PaCa-2 [19]): Active; Activity (MIA PaCa-2 [20]): Active; Activity (MIA PaCa-2 [21]): Active; Activity (MIA PaCa-2 [22]): Active; Activity (MIA PaCa-2 [23]): Active |
| N#Cc1cnc2[nH]c(=O)c3sc4ccccc4c3c2c1 | 7 | 45 | 22 | > 100 | 12 | – | – | – | – | – | – | – | – | – | – | – |
| N#Cc1ccc(NC(=O)c2sc3ccccc3c2Cl)nc1 | 2 | 20 | 20 | 59 | 8 | – | – | – | – | – | – | – | – | – | – | – |
